The record followed here is publication PMC3902942 (Nucleic Acids Research, 2013).

Experiment [1] deals with λB site DNA hairpin duplex. As to the kind of experiment: Biosensor-SPR direct binding of compounds to immobilized λB site DNA hairpin. The settings on record: read-out: KD for the λB site.
Experiment [2] deals with PU.1-λB complex (PU.1 ETS domain on immobilized λB site hairpin). Description: Biosensor-SPR PU.1-DNA complex inhibition. It counts as binding, murine. A digest of the protocol:
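Murine PU.1 ETS domain (residues 167–272), expressed in E. coli, on a Biacore T200 biosensor. 5′-Biotinylated λB-site hairpin DNA immobilised on CM4 chips. Protein injected at constant 100 nM to saturate DNA sites, with graded compound concentrations added to the protein solution. Loss of protein signal plotted against compound concentration. Transition midpoint taken as IC50.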

Molecules are shown by their SMILES.

For `N=C(N)c1ccc(-c2ccc(-c3ccc(C(=N)N)cc3)o2)cc1` [DB75, furamidine], in experiment [1], the Kd worked out at 530 nM. The “Inhibition of PU.1 binding (in words)” value in experiment [2] was “does not inhibit PU.1 binding”.

Turning to `N=C(N)c1ccc(-c2ccc(-c3ccc(C(=N)N)cc3)[se]2)cc1` [DB1213], the IC50 in experiment [2] (read-out: IC50 of PU.1 binding inhibition) is about 1500 nM.
